Legend:
[1] = substrate: COC(=O)C1CC(c2cc(Br)ccc2OCc2ccc(OC)cc2)=NO1; assay: (§1) Vmax (maximal I influx) of compound against CFTR (cystic fibrosis transmembrane conductance regulator) in rat was determined
Summary of the method: (§2)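 Cells stably co-expressing human wild-type CFTR and YFP-H148Q were grown to confluence in 96-well plates and washed in PBS. Compounds were added from DMSO stocks, with full dose–responses run. A 100 mM inward iodide gradient was applied at 37 °C. Iodide influx was taken from the slope of the YFP fluorescence time course. Kd and Vmax (mM/s) are means of three or more experiments.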

[2] = substrate: COC(=O)C1CC(c2ccccc2OCc2ccc(Br)cc2)=NO1; assay: as §1; summary of the method: as §2
[3] = substrate: COC(=O)C1CC(c2ccccc2OCc2ccc(OC)cc2)=NO1; assay: as §1; summary of the method: as §2
[4] = substrate: COC(=O)C1CC(c2ccccc2OCc2cccc(OC)c2)=NO1; assay: as §1; summary of the method: as §2
[5] = substrate: COC(=O)c1cc(-c2ccccc2OCc2ccc(Br)cc2)no1; assay: as §1; summary of the method: as §2
[6] = substrate: COC(=O)c1onc(-c2ccccc2OCc2ccc(Br)cc2)c1C(=O)OC; assay: as §1; summary of the method: as §2
[7] = substrate: COc1ccc(COc2ccc(Br)cc2-c2cc(CO)on2)cc1; assay: as §1; summary of the method: as §2
[8] = substrate: COc1ccc(COc2ccccc2-c2cc(CCO)on2)cc1; assay: as §1; summary of the method: as §2
[9] = substrate: COc1ccc(COc2ccccc2-c2cc(CO)on2)cc1; assay: as §1; summary of the method: as §2
[10] = substrate: COc1ccc(COc2ccccc2C2=NOC(CCl)C2)cc1; assay: as §1; summary of the method: as §2
[11] = substrate: COc1ccc(COc2ccccc2C2=NOC(CO)C2)cc1; assay: as §1; summary of the method: as §2
[12] = substrate: COc1cccc(COc2ccccc2-c2cc(CCO)on2)c1; assay: as §1; summary of the method: as §2
[13] = substrate: COc1cccc(COc2ccccc2-c2cc(CO)on2)c1; assay: as §1; summary of the method: as §2
[14] = substrate: COc1cccc(COc2ccccc2C2=NOC(CCl)C2)c1; assay: as §1; summary of the method: as §2
[15] = substrate: COc1cccc(COc2ccccc2C2=NOC(CO)C2)c1; assay: as §1; summary of the method: as §2
[16] = substrate: ClCc1cc(-c2ccccc2OCc2ccc(Br)cc2)no1; assay: as §1; summary of the method: as §2
[17] = substrate: OCCc1cc(-c2ccccc2OCc2ccc(Br)cc2)no1; assay: as §1; summary of the method: as §2
[18] = substrate: OCc1cc(-c2ccccc2OCc2ccc(Br)cc2)no1; assay: as §1; summary of the method: as §2

B1: Cystic fibrosis transmembrane conductance regulator (Rattus norvegicus), P34158 (protein)
chain: MQKSPLEKASFISKLFFSWTTPILRKGYRHHLELSDIYQAPSSDSADHLSEKLEREWDREQASKKKPQLIHALRRCFVWRFVFYGVLLYLGEVTKAVQPVLLGRIIASYDPDNTEERSIAIYLGIGLCLLFIVRTLLLHPAIFGLHHIGMQMRIAMFSLIYKKTLKLSSRVLDKISIGQLISLLSNNLNKFDEGLALAHFIWIAPLQVVLLMGLLWDLLQFSAFCGLGLLIVLVIFQAILGKMMVKYRDKRAAKINERLVITSEVIDNIYSVKAYCWESAMEKIIESLREEELKMTRRSAYMRFFTSSAFFFSGFFVVFLSVLPYTVINGIVLRKIFTTISFCIVLRMSVTRQFPTAVQIWYDSLGMIRKIQDFLQTQEYKVLEYNLMFTGLVMENVTAFWEEGFQELLEKVQLNNDDRKTSNGENHLSFSHLCLVGNPVLKNINLNIKKGEMLAITGSTGAGKTSLLMLILGELEASEGIIKHSGRVSFSSQISWIMPGTIKENIIFGVSYDEYRYKSVVKACQLQEDITKFAEQDNTVLGEGGVTLSGGQRARISLARAVYKDADLYLLDSPFGYLDVLTEEQIFESCVCKLMASKTRILVTSKMEQLKKADKILILHEGSSYFYGTFSELQSLRPDFSSKLMGYDTFDQFTEERRSSILTETLRRFSVDDASTTWNKAKQSFRQTGEFGEKRKNSILSSFSSVKKISIVQKTPLSIEGESDDLQERRLSLVPDSEHGEAALPRSNMITAGPTFPGRRRQSVLDLMTFTPSSVSSSLQRTRASIRKISLAPRISLKEEDIYSRRLSQDSTLNITEEINEEDLKECFFDDMVKIPTVTTWNTYLRYFTLHRGLFAVLIWCVLVFLVEVAASLFVLWLLKNNPVNGGNNGTKIANTSYVVVITSSSFYYIFYIYVGVADTLLALSLFRGLPLVHTLITASKILHRKMLHSILHAPMSTFNKLKAGGILNRFSKDIAILDDFLPLTIFDFIQLLFIVVGAIIVVSALQPYIFLATVPGLAVFILLRAYFLHTSQQLKQLESEGRSPIFTHLVTSLKGLWTLRAFRRQTYFETLFHKALNLHTANWFMYLATLRWFQMRIDMIFVLFFIVVTFISILTTGEGEGTTGIILTLAMNIMSTLQWAVNSSIDTDSLMRSVSRVFKFIDIQTEESICTKIMKELHSEDSPNALVIKNEHVKKCDTWPSGGEMVVKDLTVKYVDDGNAILENISFSISPGQRVGLLGRTGSGKSTLLSAFLRMLNIKGEIQIDGVSWNSMTLQEWRKAFGVITQKVFIFSGTFRQNLDPNGKWRDEEIWKVADQVGLKSVIEQFPGQLNFTLVDGGYVLSHGHKQLMCLARSVLSKAKIILLDEPSANLDPITYQVIRRVLRQAFAGCTVVLCEHRIEAMLDCQRFLVIEQGNVWQYESLQALLSEKSVFQRALSSSEKMKLFHGRHSSKQKPRTQITAVKEETEEEVQETRL
Work on B1 yielded a Vmax [1] of 1.04 mM/s, a Vmax [2] of 0.81 mM/s and a Vmax [3] of 1.13 mM/s. It also gave a Vmax [4] of 1.08 mM/s, a Vmax [5] of 1.01 mM/s and a Vmax [6] of 0.97 mM/s. The Vmax [7] was 1.03 mM/s, the Vmax [8] was 1.05 mM/s and the Vmax [9] was 1.06 mM/s. It also gave a Vmax [10] of 1.2 mM/s, a Vmax [11] of 1.07 mM/s and a Vmax [12] of 0.94 mM/s. It also gave a Vmax [13] of 1.04 mM/s, a Vmax [14] of 1.02 mM/s and a Vmax [15] of 0.99 mM/s. It also gave a Vmax [16] of 1.02 mM/s, a Vmax [17] of 1.02 mM/s and a Vmax [18] of 1.06 mM/s.

Reference: ChEMBL document CHEMBL1136128, “3-(2-Benzyloxyphenyl)isoxazoles and isoxazolines: synthesis and evaluation as CFTR activators” (Bioorg Med Chem Lett, 2003)
